Two proteins from ChEMBL document CHEMBL1932930, “Synthesis and biological assessment of novel 2-thiazolylhydrazones and computational analysis of their recognition by monoamine oxidase B” (Eur J Med Chem, 2012) can be followed below.

Substrate in series [1]: NCCc1ccc(O)cc1
The series is described as follows: Activity of human recombinant MAO-A expressed in baculovirus infected BTI-TN-5B1-4 insect cells assessed as hydrogen peroxide production after 15 mins by fluorimetric method. An outline of the steps:
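Microsomal hMAO-A (specific activity 150 nmol p-tyramine/min/mg protein), dosed to oxidize 165 pmol p-tyramine/min in controls. It was preincubated 15 min at 37 °C in 0.05 M sodium phosphate pH 7.4 with test drug, then started with 1 mM p-tyramine (final). H2O2 was read as Amplex Red/peroxidase resorufin fluorescence (ex 545/em 590) over 15 min at 37 °C, in the dark.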

Substrate in series [2]: NCCc1ccc(O)cc1
Nature of the series: Activity of human recombinant MAO-B expressed in baculovirus infected BTI-TN-5B1-4 insect cells assessed as hydrogen peroxide production after 15 mins by fluorimetric method. An outline of the steps: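 Microsomal hMAO-B (specific activity 22 nmol p-tyramine/min/mg protein), adjusted to oxidize 165 pmol p-tyramine/min in controls. It was preincubated 15 min at 37 °C with drug in 0.05 M sodium phosphate pH 7.4, then started with 1 mM p-tyramine (final). Resorufin fluorescence (ex 545/em 590) from Amplex Red/peroxidase was read over 15 min at 37 °C, in the dark. Controls used DMSO vehicle.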

B1: Amine oxidase [flavin-containing] A (Homo sapiens) (protein)
chain: MENQEKASIAGHMFDVVVIGGGISGLSAAKLLTEYGVSVLVLEARDRVGGRTYTIRNEHVDYVDVGGAYVGPTQNRILRLSKELGIETYKVNVSERLVQYVKGKTYPFRGAFPPVWNPIAYLDYNNLWRTIDNMGKEIPTDAPWEAQHADKWDKMTMKELIDKICWTKTARRFAYLFVNINVTSEPHEVSALWFLWYVKQCGGTTRIFSVTNGGQERKFVGGSGQVSERIMDLLGDQVKLNHPVTHVDQSSDNIIIETLNHEHYECKYVINAIPPTLTAKIHFRPELPAERNQLIQRLPMGAVIKCMMYYKEAFWKKKDYCGCMIIEDEDAPISITLDDTKPDGSLPAIMGFILARKADRLAKLHKEIRKKKICELYAKVLGSQEALHPVHYEEKNWCEEQYSGGCYTAYFPPGIMTQYGRVIRQPVGRIFFAGTETATKWSGYMEGAVEAGERAAREVLNGLGKVTEKDIWVQEPESKDVPAVEITHTFWERNLPSVSGLLKIIGFSTSVTALGFVLYKYKLLPRS
For the protein B1, in series [1], the Km was 514 µM and the Vmax amounted to 0.301 µmol/min/mg.

B2: Amine oxidase [flavin-containing] B (Homo sapiens) (protein)
chain: MSNKCDVVVVGGGISGMAAAKLLHDSGLNVVVLEARDRVGGRTYTLRNQKVKYVDLGGSYVGPTQNRILRLAKELGLETYKVNEVERLIHHVKGKSYPFRGPFPPVWNPITYLDHNNFWRTMDDMGREIPSDAPWKAPLAEEWDNMTMKELLDKLCWTESAKQLATLFVNLCVTAETHEVSALWFLWYVKQCGGTTRIISTTNGGQERKFVGGSGQVSERIMDLLGDRVKLERPVIYIDQTRENVLVETLNHEMYEAKYVISAIPPTLGMKIHFNPPLPMMRNQMITRVPLGSVIKCIVYYKEPFWRKKDYCGTMIIDGEEAPVAYTLDDTKPEGNYAAIMGFILAHKARKLARLTKEERLKKLCELYAKVLGSLEALEPVHYEEKNWCEEQYSGGCYTTYFPPGILTQYGRVLRQPVDRIYFAGTETATHWSGYMEGAVEAGERAAREILHAMGKIPEDEIWQSEPESVDVPAQPITTTFLERHLPSVPGLLRLIGLTTIFSATALGFLAHKRGLLVRV
With B2, in series [2], the Km amounted to 105 µM and the Vmax came to 0.0289 µmol/min/mg.

In general, Km refers to the substrate concentration at which the rate is half of its maximum. As usually defined, the Vmax is the top rate of the reaction or transport when substrate is in excess.
